# Calls of active or inactive are those of the source.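 Rule for the calls: active = signal-lowering compounds whose fitted half-effect concentration is no more than twice the top tested dose; inconclusive = flat curve with 30 to 70% inhibition, or poor fit; inactive = the rest.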
# Experiment: quencher artefacts in RAD54 branch migration readout – biochemical, Cy5 label, cherry-picked samples, artefact control for RAD54 inhibitor project, dose response (AID 651651)
# Conditions: Cy5 DNA fluorescence quench counter-screen; series mostly up to 50 µM
# Summary of the method: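 Test system: human RAD54 enzyme; Amount: 30 nM RAD54 in the enzyme mix; Medium: 25 mM Tris pH 7.5, 3 mM MgCl2, 2 mM ATP; Measured by: Cy5 fluorescence; Times: 60 min reaction at room temperature after substrate addition; Doses: pinned compound dose series, 10 mM stock solutions.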
row,Compound,outcome
1,O=C(NC1CCC1)[C@@H]1[C@@H](CO)[C@@H]2Cn3c(ccc(-c4ccc(F)cc4)c3=O)[C@@H]2N1Cc1ccccn1,inactive
2,COc1ccc(CN(C)C[C@@H]2Oc3ccc(NC(=O)Nc4ccc(F)cc4)cc3C(=O)N([C@@H](C)CO)C[C@H]2C)cc1,inactive
3,C[C@@H]1CN([C@@H](C)CO)C(=O)c2cc(NS(=O)(=O)c3cccs3)ccc2O[C@@H]1CN(C)C(=O)Nc1cccc2ccccc12,inactive
4,COc1ccccc1CNC(=O)C[C@H]1C[C@@H]2c3cc(NC(=O)c4cccnc4)ccc3O[C@@H]2[C@H](CO)O1,inactive
5,COc1ccc(S(=O)(=O)N(C)C[C@@H]2Oc3ccc(NC(=O)Nc4ccc5c(c4)OCO5)cc3C(=O)N([C@H](C)CO)C[C@H]2C)cc1,inactive
6,O=S(=O)(c1ccccc1)N1CCCCN2[C@H](CO)[C@H](c3ccc(C#CC4CCCC4)cc3)[C@@H]2C1,inactive
7,COc1ccc(CN(C)C[C@@H]2Oc3ccc(NC(=O)NC4CCCCC4)cc3C(=O)N([C@@H](C)CO)C[C@H]2C)cc1,inactive
8,COc1ccc(CN(C)C[C@@H]2Oc3ccc(NC(=O)Nc4ccc(F)cc4)cc3C(=O)N([C@H](C)CO)C[C@H]2C)cc1,inactive
9,COc1ccc(S(=O)(=O)N(C)C[C@@H]2Oc3ccc(NC(=O)Nc4ccc(C(F)(F)F)cc4)cc3C(=O)N([C@H](C)CO)C[C@H]2C)cc1,inactive
10,Cc1noc(C)c1NC(=O)Nc1ccc2c(c1)C(=O)N([C@@H](C)CO)C[C@H](C)[C@@H](CN(C)S(C)(=O)=O)OCCCC[C@@H](C)O2,inactive
11,COc1ccc(-c2ccc3c(c2)O[C@H](CN(C)C(C)=O)[C@H](C)CN([C@@H](C)CO)S3(=O)=O)cc1,inactive
12,COc1ccc(S(=O)(=O)N(C)C[C@@H]2Oc3ccc(NC(=O)Nc4ccc5c(c4)OCO5)cc3C(=O)N([C@@H](C)CO)C[C@H]2C)cc1,inactive
13,COc1ccc(S(=O)(=O)N(C)C[C@@H]2Oc3ccc(NC(=O)Nc4c(C)noc4C)cc3CC(=O)N([C@@H](C)CO)C[C@@H]2C)cc1,inactive
14,C[C@H]1CCCCO[C@@H](CN(C)C(=O)Nc2ccc3c(c2)OCO3)[C@@H](C)CN([C@@H](C)CO)C(=O)c2cc(NC(=O)Nc3ccc(C(F)(F)F)cc3)ccc2O1,inactive
15,Cc1ccc(S(=O)(=O)N(C)C[C@@H]2Oc3ccc(NC(=O)NC(C)C)cc3C(=O)N([C@H](C)CO)C[C@H]2C)cc1,inactive
16,CS(=O)(=O)N1[C@@H]2Cn3c(ccc(C4=CCCCC4)c3=O)[C@H]1[C@@H](C(=O)N1CCOCC1)[C@@H]2CO,inactive
17,C[C@@H]1CN([C@H](C)CO)C(=O)c2cc(NC(=O)Nc3ccc4c(c3)OCO4)ccc2O[C@H]1CN(C)Cc1ccc2c(c1)OCO2,inactive
18,C[C@H](NC(=O)C[C@H]1C[C@H]2c3cc(NC(=O)c4cccnc4)ccc3O[C@H]2[C@@H](CO)O1)c1ccccc1,inactive
19,C[C@H]1CN([C@@H](C)CO)C(=O)c2cc(NS(=O)(=O)c3cccs3)ccc2O[C@@H]1CN(C)C(=O)Nc1cccc2ccccc12,inactive
20,COc1ccc(C#Cc2ccc([C@H]3[C@@H](CO)N4CCCCN(C(=O)Nc5cccc(F)c5)C[C@H]34)cc2)cc1,inactive
21,C[C@@H]1CN([C@@H](C)CO)C(=O)c2cc(C3=CCCC3)cnc2O[C@@H]1CN(C)C(=O)Nc1ccc(F)cc1,inactive
22,COc1ccc(CN(C)C[C@@H]2Oc3ccc(NC(=O)Nc4ccccc4)cc3C(=O)N([C@H](C)CO)C[C@H]2C)cc1,inactive
23,COc1ccc(CN(C)C[C@@H]2Oc3ccc(NC(=O)Nc4c(C)noc4C)cc3C(=O)N([C@H](C)CO)C[C@H]2C)cc1,inactive
24,C[C@@H]1CCCCO[C@@H](CN(C)S(C)(=O)=O)[C@H](C)CN([C@H](C)CO)C(=O)c2cc(NC(=O)Nc3ccc4c(c3)OCO4)ccc2O1,inactive
25,COc1ccc(CN(C)C[C@@H]2Oc3ccc(NC(=O)Nc4ccc(OC)cc4)cc3C(=O)N([C@@H](C)CO)C[C@H]2C)cc1,inactive
26,Cc1cc(C(=O)Nc2cccc3c2O[C@H](CN(C)Cc2ccc(C(F)(F)F)cc2)[C@@H](C)CN([C@H](C)CO)C3=O)n(C)n1,inactive
27,COc1ccc(CN(C)C[C@@H]2Oc3ccc(NC(=O)NC(C)C)cc3C(=O)N([C@@H](C)CO)C[C@H]2C)cc1,inactive
28,COc1ccc(-c2ccc3c(c2)[C@H]2[C@H](CCN2C(=O)Cc2cccnc2)[C@H](CO)N3C)cc1,inactive
29,Cc1noc(C)c1NC(=O)Nc1ccc2c(c1)C(=O)N([C@@H](C)CO)C[C@@H](C)[C@H](CN(C)C(=O)Nc1cccc3ccccc13)O2,inactive
30,Cc1ccc(S(=O)(=O)N(C)C[C@@H]2Oc3ccc(NC(=O)NC4CCCCC4)cc3CC(=O)N([C@H](C)CO)C[C@@H]2C)cc1,inactive
